The source made the active and inactive calls. The rule behind the calls is not given here.
Assays:
A549 [1] = test: Antiproliferative activity against human A549 cells after 48 hrs by MTT assay; type: functional, cell-based; settings: A549, 48 h
Procedure, shortened: (§1)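 Cells grown in DMEM with 10% FBS and penicillin/streptomycin at 37°C, 5% CO2. 2 × 10^5 cells seeded per well in 200 µL medium. Compounds added 30 min after seeding, then 48 h incubation at 37°C. MTT (5 mg/ml stock) added for the last 4 h. Formazan dissolved in DMSO.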

NCI-H460 = test: Antiproliferative activity against human NCI-H460 cells after 48 hrs by MTT assay; type: functional, cell-based; settings: NCI-H460, 48 h; procedure, shortened: as §1
A549 [2] = test: Induction of apoptosis in human A549 cells assessed as viable cells at 2.5 uM after 12 hrs by Annexin V-FITC/propidium iodide staining-based flow cytometric analysis (reference value: 90.6%); type: functional; settings: A549, 12 h, read-out: Activity
Procedure, shortened: (§2)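 After 12 h treatment with DMSO as control, A549 cells were harvested by trypsin, washed twice in PBS and resuspended at 1 × 10^6 cells/mL in binding buffer. Annexin V-FITC and PI staining for 30 min at room temperature in the dark. Flow cytometry with 488 nm excitation, FITC read at 530 nm and PI at 670 nm. Quadrant percentages are means of three independent experiments.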

A549 [3] = test: Induction of apoptosis in human A549 cells assessed as early apoptotic cells at 2.5 uM after 12 hrs by Annexin V-FITC/propidium iodide staining-based flow cytometric analysis (reference value: 7.19%); type: functional; procedure, shortened: as §2
A549 [4] = test: Induction of apoptosis in human A549 cells assessed as late apoptotic cells at 2.5 uM after 12 hrs by Annexin V-FITC/propidium iodide staining-based flow cytometric analysis (reference value: 0.76%); type: functional; procedure, shortened: as §2
A549 [5] = test: Induction of apoptosis in human A549 cells assessed as necrotic cells at 2.5 uM after 12 hrs by Annexin V-FITC/propidium iodide staining-based flow cytometric analysis (reference value: 1.42%); type: functional; procedure, shortened: as §2
A549 [6] = test: Induction of apoptosis in human A549 cells assessed as viable cells at 5 uM after 12 hrs by Annexin V-FITC/propidium iodide staining-based flow cytometric analysis (reference value: 90.6%); type: functional; settings: A549, 12 h, read-out: Activity; procedure, shortened: as §2
A549 [7] = test: Induction of apoptosis in human A549 cells assessed as early apoptotic cells at 5 uM after 12 hrs by Annexin V-FITC/propidium iodide staining-based flow cytometric analysis (reference value: 7.19%); type: functional; procedure, shortened: as §2
A549 [8] = test: Induction of apoptosis in human A549 cells assessed as late apoptotic cells at 5 uM after 12 hrs by Annexin V-FITC/propidium iodide staining-based flow cytometric analysis (reference value: 0.76%); type: functional; procedure, shortened: as §2
A549 [9] = test: Induction of apoptosis in human A549 cells assessed as necrotic cells at 5 uM after 12 hrs by Annexin V-FITC/propidium iodide staining-based flow cytometric analysis (reference value: 1.42%); type: functional; procedure, shortened: as §2
A549 [10] = test: Inhibition of RAF/MEK/ERK in human A549 cells assessed as reduction in ERK phosphorylation after 8 hrs by Western blot analysis; type: cell-based
Procedure, shortened: (§3)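 Western blot with primary antibody in BSA overnight at 4°C. Washes in TBS/0.05% Tween-20, then secondary antibody for 1 h at room temperature. Chemiluminescent detection. p-ERK or p-AKT band density normalized to β-actin loading control versus control. Average of three independent experiments.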

A549 [11] = test: Inhibition of PI3K/PDK1/AKT in human A549 cells assessed as reduction in AKT phosphorylation after 8 hrs by Western blot analysis; type: cell-based; procedure, shortened: as §3
A549 [12] = test: Inhibition of RAF/MEK/ERK in human A549 cells assessed as reduction in ERK phosphorylation at 2.5 uM after 8 hrs by Western blot analysis; type: cell-based; procedure, shortened: as §3
A549 [13] = test: Inhibition of PI3K/PDK1/AKT in human A549 cells assessed as reduction in AKT phosphorylation at 2.5 uM after 8 hrs by Western blot analysis; type: cell-based; procedure, shortened: as §3

Compound	IC50 (A549 [1])	IC50 (NCI-H460)	other results
O=C1Nc2ccc(Nc3ccc(F)cc3)cc2/C1=C\c1ccc2c(c1)OCO2	26.3 µM	> 100 µM	–
CC(C)CCC1(O)C(=O)Nc2ccc(Nc3ccc(C(F)(F)F)cc3)cc21 (stereo unspecified)	4.2 µM	17.2 µM	–
CCCCCC1(O)C(=O)Nc2ccc(Nc3ccc(C(F)(F)F)cc3)cc21 (stereo unspecified)	2.2 µM	16.3 µM	–
O=C1Nc2ccc(Nc3ccc(F)cc3)cc2C1(O)Cc1ccc2c(c1)OCO2 (stereo unspecified)	24.9 µM	80.4 µM	–
CC(C)CCC1(O)C(=O)Nc2ccc(Nc3ccc(Cl)cc3)cc21 (stereo unspecified)	2.7 µM	25 µM	–
O=C1Nc2ccc(Nc3ccc(F)cc3)cc2C1Cc1ccc2c(c1)OCO2 (stereo unspecified)	> 30 µM	> 100 µM	–
O=C1Nc2ccc(Nc3ccc(Cl)cc3)cc2/C1=C\c1ccccc1	15 µM	13.5 µM	–
O=C1Nc2ccc(Nc3ccc(Cl)cc3)cc2C1Cc1ccc2c(c1)OCO2 (stereo unspecified)	6 µM	36.7 µM	–
CCCCC1(O)C(=O)Nc2ccc(Nc3ccc(Cl)cc3)cc21 (stereo unspecified)	2.8 µM	24.4 µM	–
Cc1ccc(Nc2ccc3c(c2)C(CC2CCCCC2)C(=O)N3)cc1 (stereo unspecified)	> 30 µM	> 100 µM	–
CCCCCC1(O)C(=O)Nc2ccc(Nc3ccc(F)cc3)cc21 (stereo unspecified)	5.9 µM	> 100 µM	–
CCCCCCC1(O)C(=O)Nc2ccc(Nc3ccc(C(F)(F)F)cc3)cc21 (stereo unspecified)	2.8 µM	18.8 µM	–
O=C1Nc2ccc(Nc3ccc(Cl)cc3)cc2C1(O)Cc1ccccc1 (stereo unspecified)	3.1 µM	20.2 µM	–
CC(C)CCC1C(=O)Nc2ccc(Nc3ccc(Cl)cc3)cc21 (stereo unspecified)	2 µM	48.7 µM	–
Cc1ccc(Nc2ccc3c(c2)/C(=C\c2ccc4c(c2)OCO4)C(=O)N3)cc1	16.7 µM	> 100 µM	–
O=C1Nc2ccc(Nc3ccc(Cl)cc3)cc2C1CC1CCCCC1 (stereo unspecified)	16.6 µM	> 100 µM	–
CCCCCCC1(O)C(=O)Nc2ccc(Nc3ccc(C)cc3)cc21 (stereo unspecified)	12.1 µM	> 100 µM	–
Cc1ccc(Nc2ccc3c(c2)C(CCC(C)C)C(=O)N3)cc1 (stereo unspecified)	6.6 µM	55.3 µM	–
COc1ccc(Nc2ccc3c(c2)C(O)(Cc2ccccc2)C(=O)N3)cc1 (stereo unspecified)	> 30 µM	> 100 µM	–
O=C1Nc2ccc(Nc3ccc(C(F)(F)F)cc3)cc2C1(O)Cc1ccccc1 (stereo unspecified)	2 µM	9.1 µM	–
O=C1Nc2ccc(Nc3ccc(C(F)(F)F)cc3)cc2C1(O)Cc1ccc2c(c1)OCO2 (stereo unspecified)	1.8 µM	18.2 µM	viability at 2.5 µM (A549 [2]): 82.7%; Activity (A549 [3]): 11.6%; Activity (A549 [4]): 3.39%; Activity (A549 [5]): 2.25%; viability at 5 µM (A549 [6]): 65.3%; Activity (A549 [7]): 25.5%; Activity (A549 [8]): 7.57%; Activity (A549 [9]): 1.7%; inhibition (A549 [10]): Dose-dependent effect; inhibition (A549 [11]): Dose-dependent effect; inhibition (A549 [12]): Active; inhibition (A549 [13]): Active
O=C1Nc2ccc(Nc3ccc(Cl)cc3)cc2/C1=C\C1CCCCC1	2.4 µM	13.2 µM	–

Reference: ChEMBL document CHEMBL4368942, “Dual inhibitors of RAF-MEK-ERK and PI3K-PDK1-AKT pathways: Design, synthesis and preliminary anticancer activity studies of 3-substituted-5-(phenylamino) indolone derivatives” (Bioorg Med Chem, 2019)
